Assay outcomes from PubChem BioAssay.
PolyA inh: yeast polyadenylation inhibition. activity score, % at 12 µM. actives 0.02% (n = 300,000). AID 1875. S. cerevisiae SKY197-pL101 polyadenylation reporter, beta-gal luminescence; efflux-impaired pdr1/pdr3 knockout yeast; score 100 = 6 SD above DMSO;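 active = lowest replicate activity score at least 50, where 100 means six control SD above control mean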;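 also: yeast exposed to compound for 9 h at 30 °C; higher score means more reporter readthrough which indicates perturbed polyadenylation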
NALP3 yeast inh: NALP3 inhibition in yeast. actives 0.39% (n = 330,000). Yeast reconstituted NLRP3/ASC/caspase-1, beta-gal luminescence, 24 h. inhibition, % at 10 µM;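 active = inhibition of 50% or more; inactive = inhibition below 50%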
Arr AP2 block: blocks beta-arrestin peptide binding to AP2 adaptin. FITC-arrestin peptide / GST-AP2 beads, flow cytometry; AP2 beta2 appendage carries R879A mutation. actives 0.31% (n = 340,000). AID 504490. inhibition, % at 10 µM;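 active = inhibition above a set limit, near 3 SD of compounds lacking own fluorescence, cut at about 54% in these data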
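test system = AP2 appendage R879A on GSH beads | buffer or medium = PBS plus Tween 20 (0.05%) and BSA (0.1%) | incubation = 12 min plus 1 h, RT | detection = bead flow cytometry, FITC channel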
ALR H2O2 inh: inhibitors of human sulfhydryl oxidase ALR. P55789. purified ALR, DTT oxidation, H2O2 HRP-luminol luminescence. inhibition, % (concentration not given with the values). actives 3.8% (n = 290,000);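 active = mean replicate inhibition above about 79%, with every replicate also reaching it, limit read from the data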
Target sequence (P55789 whole entry, looked up): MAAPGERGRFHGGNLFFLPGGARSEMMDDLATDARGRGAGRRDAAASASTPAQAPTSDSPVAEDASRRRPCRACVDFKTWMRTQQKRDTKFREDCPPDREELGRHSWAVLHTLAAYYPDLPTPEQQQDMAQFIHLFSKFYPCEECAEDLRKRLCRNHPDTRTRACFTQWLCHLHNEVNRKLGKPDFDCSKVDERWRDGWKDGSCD
DSG3 Ab inh: inhibitors of pemphigus antibody binding to human desmoglein-3; P32926; DSG3-coupled beads, scFv-anti-DSG3-GFP binding, flow cytometry; active compounds read low; binding (percent of control), % at 10 µM; actives 0.48% (n = 310,000);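 active = binding more than 3 SD below its plate's average and above zero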;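 also: hits lower antibody fragment binding to DSG3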
NALP1 yeast inh: NALP1 inhibition; actives 0.61% (n = 280,000); S. cerevisiae NALP1/ASC/caspase-1 growth, X-gal OD620, 72 h; inhibition, % at 10 µM; in the data active = inhibition mostly above about 24%, no sharp cut-off; inactive = mostly below about 32%
Of the large screens only hits and unclear results are named; the others gave an inactive call. A selection: hits, their analogues and other compounds. The true share with any hit is near 4.6%.

COc1ccc(/C=N/NC(=S)NCC2CCCO2)cc1 (stereo not given)	none (no result: NALP1 yeast inh)
COC(=O)/C=C/C(=O)N1CCN(c2ccccc2C)CC1	ALR H2O2 inh 98
Cc1c([C@H]2[C@@H](CC#N)C2(C)C)c2ccccc2n1C	ALR H2O2 inh 97
Cc1oc(-c2cccc(Cl)c2)nc1CSCC(=O)O	none (no result: ALR H2O2 inh)
COC(=O)CSc1nnc(CNS(=O)(=O)c2ccc(Br)cc2)n1C	none
COCCCNC(=O)CS(=O)(=O)Cc1nc(-c2cccc(OC)c2)oc1C	ALR H2O2 inh inconclusive
CCCn1cc(CN2CCC(n3nccc3NC(=O)c3ccc4c(c3)OCO4)CC2)c(C)n1	none (no result: DSG3 Ab inh)
COc1ccc(S(=O)(=O)CCC(=O)NCc2ccc(C)o2)cc1	ALR H2O2 inh 86
Cc1cc(NC(=O)CSc2c3c(nc4ccccc24)CCC3)no1	ALR H2O2 inh 98
O=C(COc1cccc(C(F)(F)F)c1)N1CCN(c2ccccc2O)CC1	ALR H2O2 inh 98
Cn1c(O)c(/C=N/Nc2ccccc2)c(=O)n(C)c1=O	ALR H2O2 inh 100.2 (no result: Arr AP2 block)
Cc1nn(-c2ccccc2)c2[nH]c(=O)c(CNc3ccc(N4CCOCC4)cc3)cc12	ALR H2O2 inh 96.7, DSG3 Ab inh 75.5
Nc1ncc(Br)cc1S(=O)(=O)NCCC(=O)N1CCN(c2ccccc2)CC1	ALR H2O2 inh 96
CSc1ccc(C(=O)/C=C/c2ccc(N)cc2)cc1	ALR H2O2 inh 97
O=C(NC1CCCCC1)C1CC(=O)N(Cc2ccccc2)C1 (stereo not given)	none
COc1ccccc1NC(=O)CSc1c2c(nc3ccccc13)CCC2	ALR H2O2 inh 99
CCOc1ccc(CCNC(=O)CS(=O)Cc2nc(-c3ccc(OC)c(OC)c3)oc2C)cc1OCC (stereo not given)	ALR H2O2 inh 99.5
CCN1CCn2c3c(c4cc(C)ccc42)CCCC31 (stereo not given)	ALR H2O2 inh 98.3
Cc1cc(NC(=O)CSc2cc(C)c3ccccc3n2)no1	none (no result: PolyA inh, NALP1 yeast inh)
COc1ccc(C(=O)NC(=S)NNC(=O)c2ccc(O)cc2)cc1[N+](=O)[O-]	ALR H2O2 inh 97
O=C(O)c1cc(O)ccc1N=Nc1ccccc1	none
COc1cccc(-c2nc(CSCC(=O)NCC3CCCO3)c(C)o2)c1 (stereo not given)	ALR H2O2 inh 99 (no result: DSG3 Ab inh)
CCOC(=O)C1(C(=O)OCC)C(C)CC(=O)N1c1ccccc1OC (stereo not given)	none (no result: PolyA inh, NALP3 yeast inh, Arr AP2 block, ALR H2O2 inh, NALP1 yeast inh)
CCOc1ccc(Nc2nc(Cc3nnc(SCC(=O)O)o3)cs2)cc1	ALR H2O2 inh 87
COc1ccc(NC(=O)CSc2nc(=O)n(CCN(C)C)c3c2CCCC3)cc1	none (no result: NALP1 yeast inh)
CCc1ccc(CNC(=O)C2CCN(S(=O)(=O)N3CCCCC3)CC2)cc1	none (no result: PolyA inh, NALP3 yeast inh, Arr AP2 block, ALR H2O2 inh, NALP1 yeast inh)
CCn1cc(/C=C(\NC(=O)c2ccccc2F)C(=O)N2CCN(C)CC2)c2ccccc21	none (no result: PolyA inh, NALP3 yeast inh, Arr AP2 block, ALR H2O2 inh, NALP1 yeast inh)
O=C1CN(C(=O)COc2ccc(Br)cc2)c2ccccc2N1	none
Cc1csc(Nc2ccccc2)n1	ALR H2O2 inh 98
Cc1nnsc1C(=O)Nc1ccc(S(=O)(=O)N2CCCCC2)cc1	none
CCC(=O)N(NC1=NS(=O)(=O)c2ccccc21)S(=O)(=O)c1ccc(C)cc1	none
COc1cc(C(=O)NCC2CCCO2)ccc1OCc1ccc(Cl)cc1Cl (stereo not given)	DSG3 Ab inh 81 (no result: NALP1 yeast inh)
O=C(Cc1ccc(-c2ccccc2)cc1)Nc1ncccc1O	none
COc1ccc(N2CCN(C(=O)CCNS(=O)(=O)c3cccs3)CC2)cc1	ALR H2O2 inh 94
Oc1ccc(Oc2ccc3c(C(F)(F)F)cc(C(F)(F)F)nc3n2)cc1	ALR H2O2 inh 99, DSG3 Ab inh inconclusive
O=S(=O)(c1ccc(Cl)c(NC(=S)Nc2ccccc2N2CCOCC2)c1)N1CCOCC1	ALR H2O2 inh 98.1
CC(=O)c1ccc(OCc2cc(C(=O)N3CC4C[C@@H]5CC3C[C@H](C4)C5)no2)cc1	none
CN(c1ccccc1)S(=O)(=O)c1cccc(C(=O)NCCCN2CCCC2=O)c1	none (no result: NALP1 yeast inh)
COc1ccc(/C=N/Nc2ncnc(Cl)c2N)cc1OC	none
O=C(CSc1nc2ccccc2[nH]1)Nc1ccc2c(c1)OCCO2	PolyA inh inconclusive, ALR H2O2 inh 99
CC(=O)C1=C(O)C(=O)N(c2ccc(C(=O)O)cc2)C1c1ccc([N+](=O)[O-])cc1 (stereo not given)	none
